Reference: PMC3559019 (Chemistry & biology, 2013)

What was measured:
HIV-1 NL4-3 = experiment: HIV-1 infectivity in TZM-bl reporter cells; type: cell-based; settings: luciferase 48 h
Nef dimerization = Nef dimerization (Human immunodeficiency virus type 1 group M subtype B, UniProt P03407); experiment: BiFC assay for Nef dimerization in 293T cells; type: cell-based, HIV-1; settings: 1–6 μM, 48 h
SIV quasispecies ΔB670 = experiment: SIV replication in CEM-174 cells; type: cell-based; settings: Simian immunodeficiency virus, CEM174, 120 h, read-out: IC50, SIV replication
Method in brief: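 CEM-174 cells received test compound in DMSO over a range of concentrations, 1 h before infection with the pathogenic SIV quasispecies ΔB670. Replication was measured 5 d later as p27 Gag protein by ELISA.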

c-Src = c-Src (Homo sapiens, UniProt P12931); experiment: In vitro kinase assay, c-Src; type: biochemical
Sequence of c-Src (P12931 whole entry, species assumed): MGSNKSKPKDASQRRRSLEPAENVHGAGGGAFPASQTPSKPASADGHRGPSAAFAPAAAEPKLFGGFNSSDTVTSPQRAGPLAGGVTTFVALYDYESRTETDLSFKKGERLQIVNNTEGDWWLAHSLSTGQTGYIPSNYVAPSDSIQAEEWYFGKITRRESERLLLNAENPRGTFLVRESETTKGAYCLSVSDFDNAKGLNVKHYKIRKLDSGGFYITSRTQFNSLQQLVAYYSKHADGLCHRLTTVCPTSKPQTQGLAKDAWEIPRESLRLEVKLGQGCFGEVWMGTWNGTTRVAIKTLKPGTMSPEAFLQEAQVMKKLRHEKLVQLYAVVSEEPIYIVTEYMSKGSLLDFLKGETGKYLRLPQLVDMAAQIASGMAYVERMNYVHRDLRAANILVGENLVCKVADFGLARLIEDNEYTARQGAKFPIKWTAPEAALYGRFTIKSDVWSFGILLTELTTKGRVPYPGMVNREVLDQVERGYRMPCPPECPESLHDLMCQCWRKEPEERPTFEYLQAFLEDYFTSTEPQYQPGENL

SIV ΔB670 = experiment: SIV infectivity in TZM-bl reporter cells; type: cell-based; settings: Simian immunodeficiency virus, read-out: IC50, SIV infectivity
Method in brief: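 TZM-bl reporter cells (2.5 × 10^4/well) were plated 8 h before infection to adhere. Test compound was pre-incubated with SIV ΔB670 for 4 h, then added to the cells (final 200 μl). After 48 h at 37 °C, cells were washed with PBS and lysed. Infectivity was read as luciferase luminescence.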

Lck = Lck (Homo sapiens, UniProt P06239); experiment: In vitro kinase assay, Lck; type: biochemical
Sequence of Lck (P06239 whole entry, species assumed): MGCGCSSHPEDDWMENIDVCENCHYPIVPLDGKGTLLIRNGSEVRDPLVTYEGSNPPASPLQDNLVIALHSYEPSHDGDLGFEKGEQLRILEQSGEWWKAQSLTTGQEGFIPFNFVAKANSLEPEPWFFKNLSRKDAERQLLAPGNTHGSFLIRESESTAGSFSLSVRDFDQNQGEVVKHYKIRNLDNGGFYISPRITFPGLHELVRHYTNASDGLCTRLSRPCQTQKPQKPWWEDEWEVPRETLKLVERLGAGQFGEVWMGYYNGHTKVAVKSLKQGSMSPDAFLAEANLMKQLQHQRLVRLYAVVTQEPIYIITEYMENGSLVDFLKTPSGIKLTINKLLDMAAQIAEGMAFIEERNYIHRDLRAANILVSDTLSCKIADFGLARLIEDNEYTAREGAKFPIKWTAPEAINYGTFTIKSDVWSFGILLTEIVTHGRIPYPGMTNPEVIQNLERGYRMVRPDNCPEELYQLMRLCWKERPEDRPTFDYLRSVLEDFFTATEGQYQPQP

Lyn = Lyn (Homo sapiens, UniProt P07948); experiment: In vitro kinase assay, Lyn; type: biochemical
Sequence of Lyn (P07948 whole entry, species assumed): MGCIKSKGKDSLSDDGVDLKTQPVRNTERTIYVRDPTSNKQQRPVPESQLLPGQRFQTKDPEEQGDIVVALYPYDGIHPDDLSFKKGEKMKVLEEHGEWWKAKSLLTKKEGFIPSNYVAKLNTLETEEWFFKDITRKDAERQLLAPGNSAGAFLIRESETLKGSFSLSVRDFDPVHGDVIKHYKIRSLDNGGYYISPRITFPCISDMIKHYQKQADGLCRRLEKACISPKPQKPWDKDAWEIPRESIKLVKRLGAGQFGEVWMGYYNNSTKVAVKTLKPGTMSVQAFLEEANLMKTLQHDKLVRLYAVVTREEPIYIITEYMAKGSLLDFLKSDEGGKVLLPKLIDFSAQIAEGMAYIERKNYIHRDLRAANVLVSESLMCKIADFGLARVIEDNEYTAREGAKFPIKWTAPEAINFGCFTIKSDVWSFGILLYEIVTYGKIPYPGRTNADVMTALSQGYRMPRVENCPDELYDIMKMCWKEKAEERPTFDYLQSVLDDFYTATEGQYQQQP

[1] = test system: HIV-1 Nef Asn126 mutants (Ala, Leu, Gln); experiment: Surface plasmon resonance, Nef Asn126 mutants; type: binding; settings: SPR, B9 10 μM
[2] = test system: Nef-dependent SFK activation; experiment: Endogenous SFK activation in HIV-infected CEM-T4 cells; type: cell-based; settings: 1.0 μM
Method in brief: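 CEM-T4 cells (1 × 10^5) were infected with 50 pg p24 equivalents/ml wild-type HIV-1 NL4-3, ΔNef mutant or Nef chimeras in 10 ml, with test compound (1 μM) or DMSO carrier. Cells were lysed 8 days later and SFKs were immunoprecipitated with a pan-specific antibody. Immunoblots used an anti-pY418 activation-loop antibody. Lysates were blotted for Gag, Nef and actin (loading control). Uninfected cells were included.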

[3] = test system: Nef-defective (ΔNef) HIV-1 NL4-3; experiment: Nef-defective HIV-1 replication in CEM-T4 cells; type: cell-based

Sequence of Nef dimerization (P03407 whole entry): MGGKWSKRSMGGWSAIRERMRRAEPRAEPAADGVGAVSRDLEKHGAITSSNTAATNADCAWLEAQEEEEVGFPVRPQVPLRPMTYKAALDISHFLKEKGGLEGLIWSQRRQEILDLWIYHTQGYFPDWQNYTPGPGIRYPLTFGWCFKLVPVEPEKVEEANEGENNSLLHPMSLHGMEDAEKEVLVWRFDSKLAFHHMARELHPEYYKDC

NC(=S)n1nc(-c2ccc([N+](=O)[O-])cc2)c(/N=N/c2cccc(Cl)c2)c1O [B9, (E)-4-((3-chlorophenyl)diazenyl)-5-hydroxy-3-(4-nitrophenyl)-1H-pyrazole-1-carbothioamide] was tested, and the “Nef-mediated enhancement of HIV-1 infectivity” value (HIV-1 NL4-3) was “inhibited Nef-mediated enhancement of HIV-1 infectivity in a concentration-dependent manner”, the “Nef BiFC signal (Nef dimerization)” value (Nef dimerization) was “concentration-dependent loss” and the IC50 (SIV quasispecies ΔB670) was ~1000 nM. For the same molecule, the IC50 (c-Src) was > 20000 nM, the IC50 (SIV ΔB670) was ~3000 nM and the IC50 (Lck) was > 20000 nM. For the same molecule, the IC50 (Lyn) was > 20000 nM, the “Binding to Nef Asn126 mutants” value [1] was “none of these mutants demonstrated detectable binding” and the “Nef-dependent SFK activation (pY418)” value [2] was “completely inhibited”. For the same molecule, the “Effect on Nef-defective HIV replication (chimera experiment)” value ([3]; 0.3 and 1.0 μM, 10 days) was “no effect” and the “Effect on replication of Nef-defective HIV-1” value ([3]; highest concentration tested 3.0 μM) was “unaffected”.
